# Measured values as given in paper PMC3788622 (Journal of Medicinal Chemistry, 2013).
# Entries after “also recorded” stand apart in the source; their conditions may differ.
# How the values were obtained:
# male C57BL/6J mice [1] = experiment: Escalating single dose subcutaneous injections: animal weight and behavior; format: in vivo, mouse; conditions: for Weight loss: single sc injection at 1, 3, and 10 mg/kg, observed 9 days
# Method in brief: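 Male C57BL/6J mice, 8 weeks old, were acclimatised 3 days after arrival. Groups of four received one sc dose of 1, 3 or 10 mg/kg in up to 200 μL 25% DMSO/saline. Doses were set by UV/vis using ε 69 500 M–1·cm–1 near 315 nm. Mice were weighed daily for 9 days, then sacrificed. Humane end point was visible duress or weight loss over 15% of starting weight.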
# male C57BL/6J mice [2] = experiment: Histopathology after single subcutaneous injection; format: in vivo, mouse; conditions: for Organ toxicity by histopathology, overall: single sc dose, any dose level tested (1, 3, 10 mg/kg)
# Method in brief: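 After the single sc dose (1, 3 or 10 mg/kg, 25% DMSO/saline, 9-day observation), two representative mice per group were fixed in 10% formalin. A veterinary pathologist examined cecum, duodenum, heart, ileum, kidney, liver, lung, pancreas, spleen and stomach, blinded to animal identity.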
# male C57BL/6J mice [3] = experiment: Serum markers of liver and kidney damage after single subcutaneous injection; format: in vivo, mouse; conditions: single sc dose 1, 3, 10 mg/kg; dose stated in the value
# Method in brief: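 All mice from the single sc dose groups (1, 3, 10 mg/kg in 25% DMSO/saline, n = 4, 9-day observation) were bled retro-orbitally. Serum was obtained by centrifugation at 6000 rpm for 5 min. ALT, AST, total bilirubin, BUN and creatinine were measured externally, blinded to animal identity.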
# male C57BL/6J mice [4] = experiment: Histopathology after multiple subcutaneous injections; format: in vivo, mouse
# [5] = Liver microsomal stability; format: in vitro ADME; conditions: 1 mg/mL human liver microsomes, 37 °C, 60 min, with and without NADPH
# Method in brief: (§1)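 Test compound was incubated with 1 mg/mL human or mouse liver microsomes at 37 °C in 100 mM KH2PO4, 3 mM MgCl2, pH 7.4, with or without 2 mM NADPH. After 60 min, ice-cold methanol was added, samples sat on ice for 10 min or more, then were diluted with water and centrifuged. Analysis was by LC/MS/MS as percent remaining versus time zero, in duplicate.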
# [6] = Liver microsomal stability; format: in vitro ADME; conditions: 1 mg/mL mouse liver microsomes, 37 °C, 60 min, with and without NADPH
# Method in brief: as §1
# male C57BL/6J mice [7] = experiment: Serum markers of liver and kidney damage after multiple subcutaneous injections; format: in vivo, mouse; conditions: 1 mg/kg sc every 3 days, three injections
# Method in brief: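 Male C57BL/6J mice, 8 weeks old, were dosed in groups of three with 1 mg/kg sc every 3 days for three injections and sacrificed 2 days after the last. Weight was recorded on injection days and at the end point. Retro-orbital blood was spun at 6000 rpm for 5 min. Serum ALT, AST, total bilirubin, BUN and creatinine were assayed blinded.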
# male C57BL/6J mice [8] = experiment: Hematological analysis of wild-type mice after six injections; format: in vivo, mouse; conditions: six injections sc 1 mg/kg, before treatment vs at sacrifice
# Method in brief: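 Five healthy male C57BL/6J mice were bled retro-orbitally into K2EDTA tubes for baseline haematology and allowed 1 week to recover. They then received test compound 1 mg/kg sc in 20% DMSO/normal saline every 3 days for six injections. They were bled again 2 days after the final injection and euthanised. Serum and haematology samples were prepared separately; serum ALT, AST, total bilirubin, BUN and creatinine were measured. Data are the mean of five animals ± std.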
# RPB1 = RPB1 protein ELISA; format: cell-based; conditions: LNCaP cells
# Method in brief: (§2)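 LNCaP cells were treated with 10 μM test compound for 72 h. Controls were DMSO vehicle and 1 μM doxorubicin for 24 h. RPB1 was measured with an RPB1-specific ELISA kit and total p53 with a pan-p53 ELISA kit, each following the kit instructions, in biological triplicates.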
# p53 = p53 protein ELISA; format: cell-based; conditions: LNCaP cells
# Method in brief: as §2
# p21, IGFBP3, and GADD45A = experiment: Quantitative RT-PCR of p53 responsive genes; format: cell-based; conditions: LNCaP cells, 1, 3, 10 μM, 72 h
# Method in brief: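 LNCaP cells were seeded at 50 000 per well, left to adhere 36–48 h, and treated with 1, 3 or 10 μM test compound for 72 h. Total RNA was extracted on columns and reverse transcribed. p21, IGFBP3 and GADD45A were quantified by SYBR Green real-time PCR relative to β-glucuronidase, in biological replicates.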
# LNCaP cells = experiment: Alkaline comet assay; format: cell-based; conditions: 10 μM, 48 h
# Method in brief: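 LNCaP cells were seeded at 100 000 per well and left to adhere 36–48 h. They were then exposed to 10 μM test compound for 48 h, with 5 μM doxorubicin for 4 h as the comparator. DNA damage was assessed with a commercial comet kit after gentle harvest in PBS. Slides were imaged by confocal microscopy at 10×, and more than 100 comets were scored per condition as percentage of DNA in the tail.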
# [9] = system: liver tissue of male C57BL/6J mice; experiment: Liver uptake of fluorescein-polyamide conjugates; format: in vivo, mouse; conditions: 50 nmol (∼3 mg/kg), sacrificed 24 h later
# [10] = Serum levels after subcutaneous injection; format: in vivo, mouse; conditions: male C57BL/6J mice, 10 mg/kg sc
# [11] = single sc dose 3 mg/kg, 3 mg/kg
# [12] = 1 mg/kg sc every 3 days, three injections
structure (smiles),measurement,setting,value
"CC(=O)N[C@@H](CNC(=O)c1cc(NC(=O)c2cc(NC(=O)c3cc(NC(=O)c4nccn4C)cn3C)cn2C)cn1C)CC(=O)Nc1cn(C)c(C(=O)Nc2cc(C(=O)Nc3cc(C(=O)Nc4cc(C(=O)NCCCN(C)CCCNC(=O)c5cccc(C(=O)O)c5)n(C)c4)n(C)c3)n(C)c2)n1 [Polyamide 4, ImPyPyPy-3-(R)^AcHNγ-ImPyPyPy∼NHMe∼IPA]",Behavior and appearance,"male C57BL/6J mice [1]; single sc injection, 3 mg/kg","hunched posture, loss of mobility, and acute morbidity"
same,Behavior and appearance,"male C57BL/6J mice [1]; single sc injection, 10 mg/kg","hunched posture, loss of mobility, and acute morbidity"
same,Dose tolerated (only tolerated at),"male C57BL/6J mice [1]; single sc injection, 1, 3, 10 mg/kg tested",1 mg/kg
same,Kidney lesions by histopathology (in words),male C57BL/6J mice [2]; single sc dose 1 mg/kg,Milder tubular regeneration and karyomegaly
same,Liver lesions by histopathology (in words),male C57BL/6J mice [2]; single sc dose 1 mg/kg,Mild hepatocellular necrosis and apoptosis
same,Spleen lesions by histopathology (in words),male C57BL/6J mice [2]; single sc dose 3 mg/kg,Mild lymphoid apoptosis in the white pulp of the spleen
same,Kidney lesions by histopathology (in words),male C57BL/6J mice [2]; [11],"Moderate atypical tubular regeneration (karyomegaly, tubular attenuation, mitotic figures) and/or tubular epithelial necrosis and apoptosis"
same,Liver lesions by histopathology (in words),male C57BL/6J mice [2]; [11],multifocal bridging hepatocellular necrosis and apoptosis
same,Kidney lesions by histopathology (in words),male C57BL/6J mice [2]; single sc dose 10 mg/kg,"Moderate atypical tubular regeneration (karyomegaly, tubular attenuation, mitotic figures) and/or tubular epithelial necrosis and apoptosis"
same,Liver lesions by histopathology (in words),male C57BL/6J mice [2]; single sc dose 10 mg/kg,multifocal bridging hepatocellular necrosis and apoptosis
same,Spleen lesions by histopathology (in words),male C57BL/6J mice [2]; single sc dose 10 mg/kg,Mild lymphoid apoptosis in the white pulp of the spleen
same,Elevation of serum markers of liver and kidney damage (in words),male C57BL/6J mice [3],"marked and severe elevations of AST, ALT, and total bilirubin at both 3 and 10 mg/kg; also recorded: significantly elevated creatinine and BUN at 10 mg/kg and elevated BUN at 3 mg/kg"
same,Kidney lesions by histopathology (in words),"male C57BL/6J mice [4]; 1 mg/kg sc, two injections",hyaline droplet accumulation
same,Liver lesions by histopathology (in words),"male C57BL/6J mice [4]; 1 mg/kg sc, two injections",marked hepatocellular necrosis and apoptosis
same,Percent intact after 1 h incubation,[5],less than 5%
same,Percent intact after 1 h incubation,[6],less than 5%
"CC(=O)N[C@H](CCNC(=O)c1cc(NC(=O)c2cc(NC(=O)c3cc(NC(=O)c4nccn4C)cn3C)cn2C)cn1C)C(=O)Nc1cn(C)c(C(=O)Nc2cc(C(=O)Nc3cc(C(=O)Nc4cc(C(=O)NCCCN(C)CCCNC(=O)c5cccc(C(=O)O)c5)n(C)c4)n(C)c3)n(C)c2)n1 [Polyamide 3, ImPyPyPy-2-(R)^AcHNγ-ImPyPyPy∼NHMe∼IPA]","Organ toxicity by histopathology, overall",male C57BL/6J mice [2],no detectable toxicity
same,Elevation of serum markers of liver and kidney damage (in words),male C57BL/6J mice [3],no elevation of these markers at the dose levels tested
same,"Histopathologic lesions, overall",male C57BL/6J mice [4]; [12],no histopathologic lesions consistent with toxicity
same,Alteration of liver and kidney serum markers (in words),male C57BL/6J mice [7],no histopathologic lesions consistent with toxicity or alterations in liver and kidney serum markers
same,Hematologic changes (in words),male C57BL/6J mice [8],No significant hematologic changes
same,RPB1 protein level,"RPB1; 10 μM, 72 h",reduced RPB1 levels
same,Cellular level of p53 protein,"p53; 10 μM, 72 h",increased
same,"Transcripts of p53 responsive genes p21, IGFBP3, and GADD45A","p21, IGFBP3, and GADD45A",induced by 3 in a dose-dependent fashion; also recorded: increased
same,DNA damage (genomic fragmentation) by comet assay,LNCaP cells,no increase in genomic fragmentation; also recorded: did not result in increased DNA damage
CC(=O)N[C@H](CCNC(=O)c1cc(NC(=O)c2cc(NC(=O)c3cc(NC(=O)c4nccn4C)cn3C)cn2C)cn1C)C(=O)Nc1cn(C)c(C(=O)Nc2cc(C(=O)Nc3cc(C(=O)Nc4cc(C(=O)NCCCN(C)CCCNC(=S)Nc5ccc(-c6c7ccc(=O)cc-7oc7cc(O)ccc67)c(C(=O)O)c5)n(C)c4)n(C)c3)n(C)c2)n1 [Polyamide 8],Nuclear fluorescence in liver sections,[9],less nuclear fluorescence in liver sections than the other FITC–polyamide conjugates
"CN(CCCNC(=O)c1cccc(C(=O)O)c1)CCCNC(=O)c1cc(NC(=O)c2cc(NC(=O)c3cc(NC(=O)c4nc(NC(=O)C[C@@H](N)CNC(=O)c5cc(NC(=O)c6cc(NC(=O)c7cc(NC(=O)c8nccn8C)cn7C)cn6C)cn5C)cn4C)cn3C)cn2C)cn1C [Polyamide 2, ImPyPyPy-3-(R)^H2Nγ-ImPyPyPy∼NHMe∼IPA]",Weight loss,male C57BL/6J mice [1],significant weight loss only at 10 mg/kg
same,Kidney lesions by histopathology (in words),male C57BL/6J mice [2]; single sc dose 3 mg/kg,"Moderate atypical tubular regeneration (karyomegaly, tubular attenuation, mitotic figures) and/or tubular epithelial necrosis and apoptosis"
same,Liver lesions by histopathology (in words),male C57BL/6J mice [2]; single sc dose 3 mg/kg,Mild hepatocellular necrosis and apoptosis
same,Liver lesions by histopathology (in words),male C57BL/6J mice [2]; single sc dose 10 mg/kg,diffuse hepatocellular necrosis and apoptosis
same,Spleen lesions by histopathology (in words),male C57BL/6J mice [2]; single sc dose 10 mg/kg,Mild lymphoid apoptosis in the white pulp of the spleen
same,Elevation of serum markers of liver and kidney damage (in words),male C57BL/6J mice [3],"severe elevation of AST, ALT, and total bilirubin at 10 mg/kg and to a lesser extent at 3 mg/kg; also recorded: elevated BUN at 10 mg/kg"
same,Kidney lesions by histopathology (in words),male C57BL/6J mice [4]; [12],"mild variable tubular attenuation, karyomegaly, and epithelial necrosis and apoptosis"
same,Liver lesions by histopathology (in words),male C57BL/6J mice [4]; [12],mild multifocal hepatocellular necrosis and apoptosis
same,Alteration of liver and kidney serum markers (in words),male C57BL/6J mice [7],elevated AST and ALT
Cn1cc2cc1C(=O)NCCCC(=O)Nc1cn(C)c(n1)C(=O)Nc1cc(n(C)c1)C(=O)Nc1cc(n(C)c1)C(=O)Nc1cc(n(C)c1)C(=O)NCC[C@@H](N)C(=O)Nc1cn(C)c(n1)C(=O)Nc1cc(n(C)c1)C(=O)Nc1cc(n(C)c1)C(=O)N2 [Polyamide 5],Weight loss,male C57BL/6J mice [1],did not cause significant weight loss; also recorded: less effect on animal weight than 1
same,"Organ toxicity by histopathology, overall",male C57BL/6J mice [2],did affect the kidney and liver
same,Elevation of serum markers of liver and kidney damage (in words),male C57BL/6J mice [3],caused levels of ALT and AST to increase in a dose-dependent manner
same,Serum bioavailability after subcutaneous injection,[10],bioavailable
"COc1cccc2c1C(=O)c1c(O)c3c(c(O)c1C2=O)C[C@@](O)(C(=O)CO)C[C@@H]3O[C@H]1C[C@H](N)[C@H](O)[C@H](C)O1 [doxorubicin, reference compound]",RPB1 protein level,"RPB1; 1 μM, 24 h",decreases
same,Cellular level of p53 protein,"p53; 1 μM, 24 h",increases
CC(=O)N[C@@H](CNC(=O)c1cc(NC(=O)c2cc(NC(=O)c3cc(NC(=O)c4nccn4C)cn3C)cn2C)cn1C)CC(=O)Nc1cn(C)c(C(=O)Nc2cc(C(=O)Nc3cc(C(=O)Nc4cc(C(=O)NCCCN(C)CCCNC(=S)Nc5ccc(-c6c7ccc(=O)cc-7oc7cc(O)ccc67)c(C(=O)O)c5)n(C)c4)n(C)c3)n(C)c2)n1 [Polyamide 9],Nuclear fluorescence in liver sections,[9],the most intense nuclear fluorescence in liver sections
